# Measured values of several laboratories.
# Protocols differ between the studies behind these lines.
# EGFR: Epidermal growth factor receptor (EGFR, Homo sapiens, UniProt P00533)
# EGFR G719C: Epidermal growth factor receptor (EGFR, Homo sapiens, UniProt P00533, G719C)
# EGFR del746-750: Epidermal growth factor receptor (EGFR, Homo sapiens, UniProt P00533, del746-750)
# EGFR L858R: Epidermal growth factor receptor (EGFR, Homo sapiens, UniProt P00533, L858R)
Structure (SMILES),target,read-out,mode,method,tested at,measurement,value
COc1ccc2oc(-c3ccc4nc(N)oc4c3)c/c(=N\c3ccccc3NC(=O)CCN)c2c1,"Epidermal growth factor receptor (EGFR, Homo sapiens, UniProt P00533, L858R/T790M)",cell-free assay,,,1 µM,remaining signal,106%
CO[C@@H]1[C@H](N(C)C(=O)c2ccccc2)C[C@H]2O[C@]1(C)n1c3ccccc3c3c4c(c5c6ccccc6n2c5c31)C(=O)NC4,"Epidermal growth factor receptor (EGFR, Homo sapiens, UniProt P00533, del747-752/P753S)",enzyme activity,inhibitor,,1 µM,inhibition,10%
COc1ccc2[nH]c3c4[nH]c5ccc(OC)cc5c4c4c(c3c2c1)C(=O)NC4=O,"Epidermal growth factor receptor (EGFR, Homo sapiens, UniProt P00533, del752-759)",binding,,,1 µM,remaining binding,68%
C#Cc1cnc(Nc2ccc(CO)nc2)nc1Nc1ccccc1S(C)(=O)=NC#N (stereo not shown),EGFR,enzyme activity,inhibitor,radiometric,1 µM,remaining activity,75.6%
CN1CCN(C(=O)c2ccc(NC(=O)Nc3ccc(N(C)c4ccnc(Nc5ccc(CS(C)(=O)=O)cc5)n4)cc3)cc2)CC1,EGFR G719C,binding,,,1 µM,remaining binding,95%
CC#CC(=O)N1CCC[C@H]1c1nc(-c2ccc(C(=O)Nc3ccccn3)cc2)c2c(N)nccn12,EGFR del746-750,enzyme activity,inhibitor,,1 µM,inhibition,0%
N#Cc1ccc(NC(=O)Nc2ccccc2)cc1,EGFR L858R,cell-free assay,,competition with immobilised ligand,25 µM,remaining binding,75%
C[C@H]1CC[C@H](n2c3cnccc3c3cnc(Nc4ccc5c(n4)CCN(C(=O)CO)C5)nc32)CC1,"Epidermal growth factor receptor (EGFR, Homo sapiens, UniProt P00533, L861Q)",cell-free assay,,,1 µM,remaining signal,82%
C1=C/COCc2cc(ccc2OCCN2CCCC2)Nc2nccc(n2)-c2cccc(c2)COC/1,EGFR L858R,binding,,,0.1 µM,remaining binding,71%
C#Cc1cnc(Nc2ccnc(CO)c2)nc1Nc1ccccc1S(C)(=O)=NC#N (stereo not shown),EGFR,enzyme activity,inhibitor,radiometric,1 µM,remaining activity,80%
Cc1ccc(NC(=O)c2ccnc(C(F)(F)F)c2)cc1-c1cc(OCCO)nc(N2CCOCC2)c1,EGFR G719C,binding,,,1 µM,remaining binding,97%
C#Cc1cnc(Nc2ccc(CO)cc2)nc1Nc1ccccc1C(=O)NC,EGFR,enzyme activity,inhibitor,radiometric,1 µM,remaining activity,10.1%
C=CC(=O)N1CCC([C@@H]2CCNc3c(C(N)=O)c(-c4ccc(Oc5ccccc5)cc4)nn32)CC1,EGFR del746-750,cell-free assay,,,1 µM,inhibition,21%
